Bioassay records deposited in PubChem by several laboratories.
The list is not random: actives were taken first. Their share in the collection is about 3.8%.
OX1R antag-1 = antagonists of human orexin 1 receptor | CHO/OX1R cells, Fluo-8 calcium fluorescence, orexin A | inhibition, % at 5 µM | hit rate 0.43% among 330,000;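 active = inhibition above its plate's threshold, mean inhibition of all tested compounds on the plate plus 3 SD, cut at about 37% in these data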
CHO parental Ca = counter-screen for OX1R antagonists: effect in parental CHO cells; parental CHO-K1, ATP-induced calcium, Fluo-8 fluorescence; hit rate 0.63% among 330,000; inhibition, % at 5.6 µM;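 active = inhibition above that plate's mean sample inhibition plus 3 SD, cut at about 26% in these data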
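Assay system: parental CHO cells; Read-out basis: percent inhibition of ATP-evoked calcium rise, normalized to controls; Benchmarks: ATP and no-ATP DMSO wells; Compound dosing: single nominal dose of 5.6 µM per compound; Signal: Fluo-8 calcium dye fluorescence; Also added: ATP as calcium-mobilizing challenge; Repeats: singlicate.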
GPR7 antag = blocks human GPR7 receptor signaling | GPR7-expressing cells, fluorescence antagonist assay | P48145 | hit rate 1.1% among 290,000 | inhibition, % at 4.4 µM; in the data active = inhibition above about 16%, passing the limit was not always enough;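 note: cells stimulated with the agonist NPW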
Target sequence (P48145 whole entry, looked up): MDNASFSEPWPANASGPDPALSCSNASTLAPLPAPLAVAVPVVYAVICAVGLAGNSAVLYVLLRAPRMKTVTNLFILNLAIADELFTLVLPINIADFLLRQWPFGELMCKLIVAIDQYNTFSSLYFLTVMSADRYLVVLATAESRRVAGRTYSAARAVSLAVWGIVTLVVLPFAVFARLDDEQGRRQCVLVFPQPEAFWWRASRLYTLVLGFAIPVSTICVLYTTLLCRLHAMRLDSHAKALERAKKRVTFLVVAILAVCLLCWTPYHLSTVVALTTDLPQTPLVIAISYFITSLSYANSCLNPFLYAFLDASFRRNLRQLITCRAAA
MPTP block = inhibitors of mitochondrial permeability transition pore; isolated mouse mitochondria, Ca2+ swelling absorbance, 30 min; inhibition, % at 10 µM; hit rate 1.4% among 360,000;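 active = inhibition of 50% or more, scaled per plate between neutral and stimulator controls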
OX1R antag-2 = blocks the human orexin 1 receptor; OX1R-expressing cells, FRET antagonist read-out; inhibition, % at 6.6 µM; hit rate 1.8% among 330,000; AID 485270; in the data active = inhibition mostly above about 38%, no sharp cut-off; inactive = mostly below about 40%
Rh123 counter = mitochondrial membrane potential, counter-screen | shares compounds with MPTP block | isolated mitochondria, Rhodamine 123 fluorescence | inhibition, % at 10 µM | hit rate 78% among 5,000 | AID 624504; in the data active = inhibition above about 22%
MPTP swell DR = MPTP inhibition, dose response swelling confirmation; shares compounds with MPTP block; isolated mitochondria swelling, absorbance; IC50, µM; hit rate 58% among 780; AID 651561; in the data active = IC50 below about 20 µM
MPTP counter DR = counter-screen for mitochondrial permeability transition pore inhibitors, dose response | hit rate 49% among 780 | AID 651564 | IC50, µM | isolated mitochondria counterscreen, fluorescence read-out | shares compounds with MPTP block; in the data active = IC50 below about 80 µM
Hits are given with their value; i = inactive; nt = no result given; ! = a repeat was not active.

SMILES | OX1R antag-1 | CHO parental Ca | GPR7 antag | MPTP block | OX1R antag-2 | Rh123 counter | others
COc1ccc(NC(=S)NC(NC(=O)c2ccc(Cl)cc2Cl)C(Cl)(Cl)Cl)c([N+](=O)[O-])c1 (configuration not stated) | i | i | i | 87 | i | 54
CCCN1C(=O)/C(=C/c2ccc(C)o2)SC1=Nc1ccc(OC)cc1 | i | i | i | 64 | i | i | MPTP swell DR=i;MPTP counter DR=i
O=C(Cc1c(Cl)cccc1Cl)N1CCN(S(=O)(=O)c2cccs2)CC1 | i | i | nt | i | i | nt
CC(C)(C)OC(=O)N1CCCC(C(=O)Nc2ccc(C(=O)NC3CC3)cc2)C1 (configuration not stated) | nt | nt | nt | 168 | nt | i | MPTP swell DR=i;MPTP counter DR=i
O=C(Cc1cccs1)Nc1nc(-c2ccc(F)cc2F)cs1 | i | i | i | 73.2 | i | 91.2
COc1ccccc1C(=O)N/N=C/c1c[nH]c2ccccc12 | i | i | i | i | i | nt
CCSc1nc2sc3c(c2c(=O)n1C1CCCCC1)CCN(C)C3 | nt | nt | nt | 50.1 | nt | 29.8
CCOC(=O)C1CCN(C(=O)COC(=O)c2ccccc2C(=O)c2ccc(Cl)cc2)CC1 | i | i | nt | i | i | nt
Cc1ccc(Cl)cc1NC(=S)NCCCSC1CCCCC1 | i | i | i | 99 | i | 91
c1ccc(C[C@H]2CNCCN2CCc2cccc3ccccc23)cc1 | i | i | nt | i | i | nt
S=C(NNc1ccnc2cc(Cl)ccc12)Nc1ccc(Cl)cc1Cl | i | i | i | 100.9 | i | 72.9
CN(C)c1ccc(C=c2c3ccccc3n3c2cc(-c2ccccc2)[n+]3C)cc1 | nt | nt | nt | 58.2 | nt | 75.0
Fc1c(F)c(C(F)(F)F)c(F)c(F)c1N/N=C\c1cccs1 | i | i | i | 87 | i | 70
COc1ccc(S(=O)(=O)N(CC(=O)NC2CC3CCC2C3)c2ccccc2OC)cc1 (configuration not stated) | i | i | i | i | i | nt
C/C=C/c1ccc2c(c1)O[C@H](CN(C)C(=O)NC1CCCC1)[C@H](C)CN([C@H](C)CO)S2(=O)=O | nt | nt | nt | i | nt | nt
CC1CC1C(=O)Nc1nc(-c2ccc(Cl)s2)cs1 (configuration not stated) | i | i | i | i | i | nt
COc1ccc(NC(=O)CCc2nnc3ccc(N4CCC5(CC4)OCCO5)nn23)cc1 | i | i | i | i | i | nt
Cc1ccc(C(=O)OCC(=O)c2c[nH]c3ccccc23)cc1 | i | i | i | i | i | nt
CN(CCc1ccccc1)C(c1cc2ccccc2o1)c1nnnn1C(C)(C)C (configuration not stated) | nt | nt | nt | i | nt | nt
Cc1cc(Br)cc(/C=N/NC(=O)c2ccc3c(c2)OCO3)c1O | i | i | i | 65.2 | 63.7 | 49.1
Cn1c(=O)c2c(nc(NCc3ccco3)n2C/C=C/c2ccccc2)n(C)c1=O | 47 | 39 | nt | 89 | i | 106
Cc1cc(C(F)(F)F)nn1CC(=O)NCc1cccs1 | i | i | i | i | i | nt
O=S(=O)(c1ccc(S(=O)(=O)N2CCCC2)cc1)N1CCCCC1 | i | i | i | nt | i | nt
CC1(CCc2ccccc2)NC(=O)N(CC(=O)N2CCCCCC2)C1=O (configuration not stated) | i | i | nt | i | i | nt
COc1cc(C)ccc1OCCCCOc1ccccc1C(C)=O | i | i | i | 95 | i | 85
SMILES | OX1R antag-1 | CHO parental Ca | GPR7 antag | MPTP block | OX1R antag-2 | Rh123 counter | others
O=[N+]([O-])c1ccc(O)c(C2CCCCC2)c1 | nt | nt | nt | 88.4 | nt | 102.0
O=C(/C=C/[C@H]1O[C@@H](n2ccc(=O)[nH]c2=O)[C@H](O)[C@@H]1O)N1CCN(CCc2ccccc2)CC1 | nt | nt | nt | i | nt | nt
O=C(Nc1cccnc1)Nc1ccc(F)c(Cl)c1 | i | i | i | 93 | i | 85
CCOc1cc(C(=O)Nc2ccc(F)cc2)cc(Br)c1OC | i | i | i | 67 | i | 79
CN1C(=O)c2cccc3c(S(N)(=O)=O)ccc1c23 | i | i | i | i | i | nt
O=C(c1cc(COc2cccc(C(F)(F)F)c2)on1)N1CCC(c2ccncc2)CC1 | i | 60 | i | 97 | i | 99
Cc1ccc(C23CC4CC(CC(CN)(C4)C2)C3)cc1 | nt | nt | i | 80 | nt | i | MPTP swell DR=5;MPTP counter DR=75
COc1cc(CNCCCN2CCOCC2)cc(Br)c1OCc1ccc(Cl)cc1 | i | i | 59 | 74 | i | i
Cc1ccc(NC(=O)c2ccccc2NS(=O)(=O)c2ccc(Cl)s2)cc1 | i | i | i | 68 | i | 76
COc1ccc(-c2noc(CCC(=O)NCCN3CCN(c4ccccc4F)CC3)n2)cc1 | i | i | i | i | i | nt
Cc1ccc2sc(N(CCCN(C)C)C(=O)c3ccc(S(=O)(=O)N4CCCCCC4)cc3)nc2c1C | i | i | nt | 58.0 | i | i | MPTP swell DR=i;MPTP counter DR=63.9
CCn1c(-c2ccc(C(C)(C)C)cc2)n[nH]c1=S | i | i | i | 69 | i | i | MPTP swell DR=18;MPTP counter DR=26
CN(C)CCCNc1ncnc2c1c(-c1ccccc1)cn2-c1ccccc1 | i | i | i | 59 | i | i | MPTP swell DR=i;MPTP counter DR=i
COc1ccc(-c2cc(C(=O)Nc3cc(OC)cc(C(=O)Nc4cccc(C(F)(F)F)c4)c3)[nH]n2)cc1 | i | 32 | nt | 55! | i | 56
CCCN1C(=O)/C(=C/c2c(NCCCOCC)nc3c(C)cccn3c2=O)SC1=S | nt | nt | i | i | nt | nt
Cc1[nH]c2ccccc2c1C1=CC(=O)C=CC1=O | nt | nt | nt | 52 | nt | i
CC(C)(C)c1ccc(CC(=O)N2CCC2(C)C(=O)Nc2cnc3ccccc3c2)cc1 (configuration not stated) | nt | nt | nt | i | nt | nt
Cc1nc(N2CCOCC2)[nH]c(=O)c1C(O)C(Cl)(Cl)Cl (configuration not stated) | i | i | i | i | i | nt
CC(=O)Nc1ccc(N=Cc2c(O)c3ccccc3oc2=O)cc1 | nt | nt | i | i | nt | nt
O=C(CSc1nc2ccccc2[nH]1)NC1CCCc2ccccc21 (configuration not stated) | i | i | i | i | i | nt
N#C/C(=C/c1ccc(Sc2nc3ccccc3[nH]2)o1)c1cccc(F)c1 | i | i | i | 85 | 59 | 87
COC(=O)CSc1nnc(-c2c[nH]c3ccccc23)o1 | i | i | i | i | i | nt
COc1ccc(S(=O)(=O)N(C)C[C@H]2Oc3c(NC(=O)Nc4c(C)noc4C)cccc3C(=O)N([C@H](C)CO)C[C@@H]2C)cc1 | i | i | nt | i | i | nt
COc1ccccc1CCNC(=O)C(=O)NCC1OCCCN1S(=O)(=O)c1ccc(F)cc1C (configuration not stated) | i | i | i | i | i | nt
O=C(Nc1cccnc1Cl)c1cc(-c2cccc(O)c2)on1 | i | i | i | 81 | i | i | MPTP swell DR=i;MPTP counter DR=i
COc1ccc(C2/C=C\CN(C(=O)Nc3ccc(C(F)(F)F)cc3)CC(=O)N2Cc2ccc(F)cc2)cc1 (configuration not stated) | i | 60.5 | nt | 102.9 | i | 100.1
